Screening results (PubChem BioAssay)
CSC inhib: blocks cancer stem cells. cancer stem cell-like cells viability, luminescence. AID 2717. 300,000 tested, 1.1% active. inhibition, % at 7.5 µM; in the data active = inhibition above about 75%; inconclusive = no clear call, values can overlap the other calls; tested in HMLE shEcad cells
Mdm2 MdmX PPI: disrupts the human Mdm2-MdmX interaction | SaOS-2 split-luciferase Mdm2/MdmX complementation, luminescence | inhibition, % at 8 µM | 330,000 tested, 3% active | AID 485346;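 active = inhibition of at least 50% at 8 µM in the primary screen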
Beta apoptosis: blocks beta cell apoptosis; INS-1E cytokine-induced death, ATP luminescence, 48 h; percent of positive-control rescue, neutral wells zero; protection from apoptosis, % (test concentration not listed); 300,000 tested, 0.8% active;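 active = Every replicate reaches about 75%, or at least half do and their mean reaches it too, limit read from the data; inconclusive = At least half of replicates reach the limit but their mean does not; inactive = Under half of replicates reach the limit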;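 note: 0% = cytokine-treated negative control wells and 100% = positive control rescue; higher means more ATP so stronger rescue from cytokine killing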
T cruzi inh: blocks replication of Trypanosoma cruzi | inhibition, % (concentration not given with the values) | T. cruzi beta-gal in NIH3T3, luminescence, 90 h | 300,000 tested, 1.4% active;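 active = mean inhibition across valid replicates above about 55%, limit read from the data; inconclusive = mean below that limit but half or more replicates reach it; inactive = mean below it, under half of replicates reach it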;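 note: signal also drops with host cell toxicity which is not excluded here; 0% = plate median of DMSO wells and 100% = zero luminescence signal; higher percent means less beta-gal luminescence so fewer parasites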
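System – NIH/3T3 host cells with β-galactosidase reporter T. cruzi · Doses – single 50 nL compound addition per well in DMSO · Reagent – 5000 T. cruzi trypomastigotes/well · Medium – Low-serum DMEM with 2% FBS · Timing – ≥90 h infection period, 3 h prior cell attachment · Evaluation – parasite load inhibition, % · Technique – GalScreen luminescence, 60 min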
Calb FLC: C. albicans growth modulation with fluconazole; C. albicans CaCi-2 (fluconazole-resistant clinical isolate) + fluconazole, Alamar Blue growth, 48 h; growth inhibition, % (test concentration not listed); 300,000 tested, 0.57% active; AID 1979;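 active = growth inhibition above about 58% in most replicates, limit read from the data, passing the limit was not always enough; inconclusive = exactly half the replicates above a set limit; inactive = most replicates below a set limit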;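 note: all wells also contain fluconazole at 8 µg/ml as a sub-toxic cotreatment; 0% = median of DMSO wells and 100% = median of geldanamycin control wells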
NALP3 yeast inh: NALP3 inhibition in yeast; inhibition, % at 10 µM; Yeast reconstituted NLRP3/ASC/caspase-1, beta-gal luminescence, 24 h; 330,000 tested, 0.39% active;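 active = inhibition of 50% or more; inactive = inhibition below 50%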;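 note: plate controls were induced DMSO wells for no effect and uninduced yeast grown without galactose for full effect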
NALP3 confirm: confirmation of NALP3 inhibitors in yeast; 1,300 tested, 81% active; inhibition, % at 10 µM; yeast expressing human NALP3, luminescence; shares compounds with NALP3 yeast inh; in the data active = inhibition above about 48%
Casp1 ASC ctr: caspase-1-ASC yeast counter-screen hit | inhibition, % at 10 µM | shares compounds with NALP3 yeast inh | 1,000 tested, 66% active | yeast expressing Caspase-1-ASC, luminescence counter screen
NALP3 retest: yeast NALP3 inhibition, confirmed on retest; AID 488794; shares compounds with NALP3 yeast inh; 1,000 tested, 53% active; yeast expressing human NALP3, luminescence read-out; inhibition, % at 10 µM
Active calls of the source: *; u = inconclusive; x = not tested or not shown. A selection: hits, their analogues and other compounds. The true share with any hit is near 5.3%. Cut-off read from the data, not from the text of the source, unless noted: active = inhibition above about 50%; inactive = the rest.

SMILES | CSC inhib | Mdm2 MdmX PPI | Beta apoptosis | T cruzi inh | Calb FLC | NALP3 yeast inh | NALP3 confirm | Casp1 ASC ctr | NALP3 retest
O=C(C1=C[C@@H](c2ccc3c(c2)OCO3)C[C@@H](OCCCCO)O1)N1CCN(Cc2ccc3c(c2)OCO3)CC1 | -7 | 26 | 1 | 3 | -28 | 14 | x | x | x
CCC(CC)C(=O)c1c[nH]c(C(=O)N2CCN(c3ccccc3)CC2)c1 | 2 | 18 | -8 | 0 | -10 | 6 | x | x | x
Cc1ccc(C2CC(=O)C=C(NCC(C)C)C2)cc1 (stereo not given) | -28 | -3 | 0 | 6 | -23 | 7 | x | x | x
CC(Sc1nc(C(F)(F)F)nc2ccccc12)C(=O)NC1CCCC1 (stereo not given) | x | -8 | x | x | x | 52* | 36 | x | x
Cc1ccccc1NC1=NC2(CCCC2)N=C(N)N1 | 0 | -21 | -6 | -4 | 29 | 15 | x | x | x
O=S(=O)(c1ccc(Br)s1)N1CCN(CCc2ccccc2)CC1 | 7 | -3 | 3 | x | x | 61* | 63* | 34 | 28
COc1ccccc1-c1nnc2sc(-c3cc4ccccc4o3)nn12 | 60 | 44 | 10 | 34 | 36 | 59* | 70* | x | x
C[C@H](NC(=O)c1ccccc1)C(=O)Nc1nc(-c2ccccn2)cs1 | 13 | 25 | 2 | 3 | -5 | 6 | x | x | x
COc1ccc(N2CCN(CC(O)COc3ccc(C)c(C)c3)CC2)cc1 (stereo not given) | -1 | -37 | -9 | 3 | -19 | 27 | x | x | x
O=C(NC1CCCCC1)c1c(O)nc2sccn2c1=O | 4 | 49 | x | 4 | -15 | 58* | 74* | 34 | 42
COc1ccc(Cn2c(N)c(S(=O)(=O)c3cccs3)c3nc4ccccc4nc32)cc1 | -11 | 36 | -5 | 10 | -3 | 5 | x | x | x
O=c1c2ccccc2nnn1Cc1ccc(Br)cc1 | -4 | 19 | -7 | 9 | -7 | 50* | 66* | 57* | 58*
Cc1cc(C)nc(NS(=O)(=O)c2ccc(NC(=O)Cc3ccccc3)cc2)n1 | -22 | 13 | x | -26 | -9 | 0 | x | x | x
O=C(Nc1ccc(F)c(Cl)c1)c1ccccc1 | -3 | -91 | 6 | x | x | 61* | 82* | 70* | 63*
Cc1ccc2sc(NC(=O)CSc3nc(C)cc(C)c3C#N)nc2c1 | x | -58 | 5 | 16 | 25 | 51* | 41 | 11 | 17
COc1ccc(-c2nc3ccccc3s2)cc1O | 25 | 2 | 2 | -2 | 3 | 73* | 46* | 73* | 64*
C[n+]1ccc(/C=C/c2ccc(Br)cc2)cc1 | x | 16 | 3 | 32 | -30 | 15 | x | x | x
CCCCCCCCCCCCCCCC(=O)OC(CC(=O)O)C[N+](C)(C)C (stereo not given) | x | -10 | x | x | x | 57* | 45 | 67* | 45
O=C(CN(C(=O)c1csnn1)c1ccc(Cl)cc1)NCCc1ccccc1 | x | -13 | -4 | -7 | 5 | 24 | x | x | x
CC(C)=CCN1CCN(CCC2=C(C)CCCC2(C)C)CC1CCO (stereo not given) | 35 | -6 | 6 | 18 | 1 | 8 | x | x | x
O=C(NC(=O)c1ccccc1)Nc1ccccc1 | 0 | -73 | -2 | -9 | -32 | 45 | x | x | x
CCc1noc(C)c1C(=O)Nc1nc(-c2cccs2)cs1 | -10 | -12 | 10 | -2 | -1 | 56* | 71* | 62* | 60*
O=C1/C(=C/c2ccc(O)cc2)SC(=S)N1Cc1cccnc1 | 7 | 17 | 0 | 10 | 3 | -10 | x | x | x
O=C(NCc1ccccc1)c1cc2ccccc2oc1=O | -6 | -3 | -3 | -10 | 0 | 13 | x | x | x
COc1ccccc1-c1cc(C(=O)NC2CCCC2)no1 | -5 | -41 | 4 | 6 | -5 | 53* | 50* | 50* | 49
SMILES | CSC inhib | Mdm2 MdmX PPI | Beta apoptosis | T cruzi inh | Calb FLC | NALP3 yeast inh | NALP3 confirm | Casp1 ASC ctr | NALP3 retest
O=C(COc1ccc(C(=O)NCCc2ccccc2)cc1)Nc1ccccc1 | -2 | -21 | -12 | -2 | 12 | 7 | x | x | x
COc1cccc(-n2c(SC)nnc2-c2c[nH]c3ccccc23)c1 | 0 | 11 | 3 | 16 | -9 | 1 | x | x | x
O=C(O)c1cccc(CN2C(=O)SC(Nc3cccc4ccccc34)C2=O)c1 (stereo not given) | 3 | 0 | -7 | -18 | 6 | 7 | x | x | x
C/C(=N\NC(=O)c1ccc2ccccc2c1)c1cccs1 | 3 | -115 | 6 | x | 1 | 13 | x | x | x
COC(=O)COc1ccc(-c2ccc(F)cc2)cc1C=O | 8 | 2 | x | 1 | -19 | 56* | 55* | 58* | 28
CCN(CC)CCCNC(=O)C1c2ccccc2C(=O)N(CCOC)C1c1ccc(F)cc1 (stereo not given) | -1 | -8 | -1 | -14 | 4 | 10 | x | x | x
CCOC(=O)c1cnn(-c2cc(C)cc(C)c2)c1N | 17 | -2 | 0 | -8 | -4 | 50 | 70* | 57* | 58*
O=C(NC1CCN(S(=O)(=O)c2cccc(Cl)c2)CC1)C1CCCCC1 | -5 | -21 | 2 | 5 | 5 | 53* | 56* | 25 | 20
Cn1c(/C=N/Nc2nc3ccccc3[nH]2)nc2ccccc21 | 33 | -132 | 18 | 51 | 80 | 51* | 74* | 9 | 22
O=C(/C=C/c1ccccc1)c1ccc2c(c1)OCO2 | 9 | -1 | 0 | 12 | 1 | 53* | 40 | 42 | 34
COC(=O)c1ccc(Oc2ccc(S(=O)(=O)N3CCCCC3)cc2N)cc1 | -3 | 7 | -7 | 7 | 3 | 88* | 94* | 93* | 88*
Cc1cccc(C=Nc2ccc3c(c2)oc2ccccc23)c1O | 6 | -34 | -9 | -8 | -5 | 11 | x | x | x
COc1ccccc1N1CCN(C(=O)C(C)N(c2ccc(C)c(C)c2)S(C)(=O)=O)CC1 (stereo not given) | 1 | 15 | 0 | x | 0 | 11 | x | x | x
Cc1ccc(NC(=O)Cc2csc(-c3ccccc3)n2)cc1F | -10 | 11 | -2 | -7 | -14 | 62* | 38 | 53* | 60*
CC(=O)Nc1cccc(-c2nc3ccccc3s2)c1 | 13 | -124 | 1 | 3 | 4 | 54* | 46 | x | x
CC(=O)Nc1ccc(O)c(-c2nc3ccccc3s2)c1 | -3 | -29 | 3 | -17 | -28 | 56* | 67* | x | x
N#Cc1nc(-c2ccc(OCc3ccc(Cl)cc3)cc2)oc1N1CCC(C(N)=O)CC1 | -11 | 5 | -4 | 3 | -1 | 3 | x | x | x
